The values below come from ChEMBL document CHEMBL2424574, “Structure-activity relationships and pharmacophore model of a noncompetitive pyrazoline containing class of GluN2C/GluN2D selective antagonists” (J Med Chem, 2013).

For data set [1], the target named is 5-hydroxytryptamine receptor 1E (Homo sapiens, UniProt P28566). Kind of data set: Inhibition of 5HT1E receptor (unknown origin). An outline of the steps:
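Radioligand panel screening was run through the NIMH Psychoactive Drug Screening Program with compounds at 5 µM.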

Data set [2] deals with T1, Ionotropic glutamate receptor NMDA 1/2D (Homo sapiens) (UniProt Q05586+O15399). As to conditions: Oocyte, 1 uM.
The target in data set [3] is T1, Ionotropic glutamate receptor NMDA 1/2D (Homo sapiens). The note with it: Oocyte, 1 uM. This is another data set of the same source.
Another data set deals with Liver microsomes. Description: Metabolic stability in human liver microsomes assessed as compound remaining at 1 uM after 30 mins by LC-MS/MS analysis. The class given is ADME, Microsome. As to conditions: 0.5 h. The essentials:
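Human liver microsomes 0.5 mg/mL in 100 mM potassium phosphate pH 7.4 with 5 mM MgCl2 and 1 μM test compound. Preincubated 3 min at 37 °C, then started with 1 mM NADPH, with a testosterone control in parallel. Sampled at 0, 10, 20, 30 and 60 min and quenched in cold acetonitrile/water with formic acid and internal standard. Percent remaining by LC-MS/MS (MRM) versus time 0. t1/2 = 0.693/k from the ln-remaining slope; CLint = k/protein concentration.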

5-hydroxytryptamine receptor 1E, sequence (P28566 whole entry): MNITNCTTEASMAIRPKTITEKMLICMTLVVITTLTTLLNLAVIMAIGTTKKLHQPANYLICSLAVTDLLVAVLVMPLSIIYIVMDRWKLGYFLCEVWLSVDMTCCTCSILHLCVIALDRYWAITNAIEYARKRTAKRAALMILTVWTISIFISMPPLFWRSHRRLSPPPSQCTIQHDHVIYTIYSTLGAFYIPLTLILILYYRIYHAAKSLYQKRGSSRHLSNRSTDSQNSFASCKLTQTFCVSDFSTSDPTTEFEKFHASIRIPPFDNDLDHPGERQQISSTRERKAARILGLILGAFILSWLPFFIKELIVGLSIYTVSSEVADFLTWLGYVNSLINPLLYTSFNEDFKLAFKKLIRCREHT

In data set [1], `O=C(O)/C=C/C(=O)N1N=C(c2c(-c3ccc(Br)cc3)c3ccccc3[nH]c2=O)CC1c1ccc(Cl)cc1` (racemic) had a Ki of more than 10 µM. For the same molecule, the residual activity in data set [2] was determined as 4.8%; in data set [3], 4.9%.
`O=C(O)CCC(=O)N1N=C(c2c(-c3ccc(Cl)cc3)c3ccccc3[nH]c2=O)CC1c1ccc(Cl)cc1` (racemic): the Stability with Liver microsomes is listed as 115%.
